About 1,900 (66%) of roughly 2,900 compounds were called active. The set was probably picked from earlier hits. The list is a sample of the results. Unmarked numbers belong to inactive results.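 How the source made its calls: active means mean inhibition across replicates above the hit cutoff set in the primary screen (cut at about 8.5% in these data); inactive means the rest.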

This assay deals with Disintegrin and metalloproteinase domain-containing protein 17 (Homo sapiens) (UniProt P78536). The assay can be described thus: inhibition of human ADAM17 protease activity – biochemical, QFRET peptide cleavage, confirmation (AID 743257).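 Further: 0% = DMSO wells and 100% = marimastat wells.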 To be noted: recombinant ADAM17, EDANS/DABCYL QFRET peptide cleavage; at 6.95 µM; stronger effect = higher value. Put shortly: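 Assay system: human ADAM17 protease with quenched FRET peptide substrate / Buffer or medium: 50 mM HEPES buffer, pH 7.5, with 0.01% Brij / Schedule: 30 min preincubation, 3 h reaction / Technique: fluorescence at ex 359 nm, em 460 nm / Read-out: percent inhibition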
Chain of Disintegrin and metalloproteinase domain-containing protein 17 (Homo sapiens) (P78536 215-824 limits assumed): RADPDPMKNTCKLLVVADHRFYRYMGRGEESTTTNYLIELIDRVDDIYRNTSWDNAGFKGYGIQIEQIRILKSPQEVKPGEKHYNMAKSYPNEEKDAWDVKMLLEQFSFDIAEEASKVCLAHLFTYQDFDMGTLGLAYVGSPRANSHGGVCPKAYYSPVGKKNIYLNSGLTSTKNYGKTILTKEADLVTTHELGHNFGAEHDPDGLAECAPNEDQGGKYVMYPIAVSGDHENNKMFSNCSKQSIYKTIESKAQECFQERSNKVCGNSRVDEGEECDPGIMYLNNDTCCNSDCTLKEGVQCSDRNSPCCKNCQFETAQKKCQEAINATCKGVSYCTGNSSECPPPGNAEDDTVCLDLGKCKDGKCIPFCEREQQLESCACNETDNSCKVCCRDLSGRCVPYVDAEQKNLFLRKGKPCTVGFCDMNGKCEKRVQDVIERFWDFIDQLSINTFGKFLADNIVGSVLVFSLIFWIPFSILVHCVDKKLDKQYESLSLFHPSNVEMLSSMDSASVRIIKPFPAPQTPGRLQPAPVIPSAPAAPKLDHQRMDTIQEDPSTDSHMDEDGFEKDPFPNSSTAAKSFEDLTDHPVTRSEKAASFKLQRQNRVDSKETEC
As for `CCOC(=O)CC(SP1(=S)OCC2(CCCCO2)C(C2CCCCO2)O1)C(=O)OCC` (configuration not stated), the inhibition was 24.1% (active).
Take `COC(=O)C1=C(c2ccc(-c3ccccc3)c(F)c2)C[C@@H]2CC[C@H]1N2C(=O)NCc1ccc(F)cc1`: the inhibition is 7.03%.

As usually defined, the inhibition is the share of the control response that was lost under treatment.
